Assay [1] in a line: inhibitors of TNFa-induced NFkB p65 translocation, primary screen, imaging, HUVEC, MLSMR starter and 10KST1 sets (AID 438;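 active = inhibition above 20% together with a positive visual image hit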;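 also: compound added about 3h40 before a 20 min TNFalpha stimulation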;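 as to inhibition: signal is the nuclear over cytoplasmic p65 intensity ratio per well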). The settings on record: HUVEC TNFa-induced p65 nuclear translocation; cell count: measured here: nuclei count (cytotoxicity indicator), at 2.08 µM; inhibition: at 2 µM, stronger effect = higher value, 0% TNFa-plus-vehicle, 100% no-TNFa wells.
Assay [2] can be described thus: inhibitors of mutant huntingtin aggregation, primary screen, imaging, exon1htt(103Q)mCFP cells, high-content imaging (AID 483;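 active = visual image review flags a hit and inhibition of aggregation exceeds 20%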;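 also: compound exposure lasted 3 days before fixation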;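 as to nuclei count: percent of the per-plate median nuclei count of sample wells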). Conditions: exon1htt(103Q)mCFP cell line, aggregate imaging, at 2 µM; inhibition of aggregation: stronger effect = higher value; nuclei count: measured here: cell count, toxicity.
Assay [3] can be described thus: inhibitors of E-selectin induction by TNFa, primary screen, imaging, HUVEC, immunofluorescence, MLSMR starter and 10KST1 sets (AID 487;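 active = visually confirmed hit in the image check and inhibition above 20%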;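 as to inhibition: signal is fraction of cell area covered by stained E-selectin grains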;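 as to nuclei count: 100% = median nuclei count of all wells on the same plate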). Conditions: HUVEC TNFalpha-induced E-selectin immunofluorescence imaging, at 2 µM; inhibition: stronger effect = higher value; nuclei count: measured here: cell number, toxicity.
For assay [4], the target named is Voltage-gated potassium channel subunit beta-2 (Rattus norvegicus) (UniProt P62483). Description: KvBeta enzyme negative modulators, primary screen, biochemical, NADPH fluorescence (AID 622;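 active = fluorescence slope higher than the sample average by over 3 SD, cut at about -0.22 in these data, passing the limit was not always enough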;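 also: slope of raw intensity against log time taken from 70 to 1610 s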). Conditions: recombinant KvBeta, 4-cyanobenzaldehyde reduction, at 10 µM, stronger effect = higher value.
Chain of Voltage-gated potassium channel subunit beta-2 (Rattus norvegicus) (P62483 whole entry, looked up): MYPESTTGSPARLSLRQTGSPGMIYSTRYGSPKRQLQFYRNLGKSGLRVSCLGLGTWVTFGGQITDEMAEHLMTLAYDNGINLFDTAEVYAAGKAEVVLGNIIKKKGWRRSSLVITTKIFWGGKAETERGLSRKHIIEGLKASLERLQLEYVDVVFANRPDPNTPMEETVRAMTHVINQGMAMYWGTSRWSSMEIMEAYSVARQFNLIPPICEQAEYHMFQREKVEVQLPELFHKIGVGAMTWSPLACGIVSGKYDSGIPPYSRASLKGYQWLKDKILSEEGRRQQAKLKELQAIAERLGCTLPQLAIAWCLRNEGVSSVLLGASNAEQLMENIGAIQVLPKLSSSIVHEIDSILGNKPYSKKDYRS
For assay [5] the target is unchanged. Description: KvBeta positive modulators, primary screen, biochemical, NADPH fluorescence (AID 623;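 active = NADPH fluorescence slope more negative than the mean of all samples by about 3 SD, 99.7% confidence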;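 also: fluorescence intensity change per second fitted from 20 to 320 s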). The settings on record: Recombinant KvBeta, NADPH fluorescence decrease slope, 10 min; at 10 µM; stronger effect = lower value.
Assay [6] concerns the target Muscarinic acetylcholine receptor M4 (Homo sapiens) (UniProt P08173). Description: compounds altering M4/GIRK thallium flux, either direction, primary screen, M4 allosteric agonist project, cell-based, HEK293 M4/GIRK, BTC-AM (AID 625;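 active = fluorescence slope after compound addition differing from the mean of all tested samples at 99.7% confidence, mostly higher but some lower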;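 also: thallium influx through GIRK channels coupled to M4 in HEK293 cells with BTC-AM dye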). The settings on record: at 10 µM, actives lie on both sides. A digest of the protocol:
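assay system = HEK293 cells with M4 receptor and GIRK channels | medium = pH 7.3 thallium assay buffer | doses = 10 µM final, single point | timing = cells overnight at 37 °C, BTC-AM loading 1 h, reads 2 min total | signal = BTC-AM fluorescence, 1 Hz kinetic reads | read-out = post-addition slope, 15–24 s, of baseline-normalized fluorescence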

A short description of assay [7]: inhibitors of Sendai virus-induced IRF3 signaling, primary screen, TLR/RLR signaling modifier project, cell-based, Sendai virus stimulus, luciferase, 10K MLSCN set (AID 602276).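 Also: firefly luciferase from ISG56 promoter only with Renilla not read in this screen; 0% = Sendai virus plus DMSO and 100% = medium plus DMSO without virus.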 The settings on record: HEK293 RL24 IRF3 luciferase reporter, at 10 µM, stronger effect = higher value. For orientation: Reporter assays use an easily measured gene product as a stand-in for the process of interest.

The nature of assay [8]: inhibitors of poly I:C-induced TLR3 signaling, primary screen, cell-based, poly I:C stimulus, luciferase, 10K MLSCN set (AID 602277;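 active = inhibition of the reporter signal at or above 50%; inactive = inhibition below 50%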). The settings on record: HEK293-TLR3 RL24 IRF3 luciferase reporter, at 10 µM, stronger effect = higher value.

The source made the active and inactive calls.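 The calls were made as follows, unless noted: active = inhibition at or above 50% at 10 µM; inactive = inhibition below 50%.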

The values that follow come from PubChem BioAssay.

Chain of Muscarinic acetylcholine receptor M4 (Homo sapiens) (P08173 whole entry, looked up): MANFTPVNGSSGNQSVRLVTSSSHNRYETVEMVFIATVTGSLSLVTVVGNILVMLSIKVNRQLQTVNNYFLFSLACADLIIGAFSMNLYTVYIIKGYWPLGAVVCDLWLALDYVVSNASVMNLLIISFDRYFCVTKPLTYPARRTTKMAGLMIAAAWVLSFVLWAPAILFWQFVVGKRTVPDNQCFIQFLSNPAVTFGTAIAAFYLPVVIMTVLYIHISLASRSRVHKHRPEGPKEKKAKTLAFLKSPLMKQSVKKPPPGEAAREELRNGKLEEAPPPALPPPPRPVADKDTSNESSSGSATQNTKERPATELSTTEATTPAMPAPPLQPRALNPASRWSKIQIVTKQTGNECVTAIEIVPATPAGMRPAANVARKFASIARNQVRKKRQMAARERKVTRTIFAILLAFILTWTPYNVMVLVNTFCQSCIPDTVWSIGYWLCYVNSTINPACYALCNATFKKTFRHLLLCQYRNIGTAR

As a reminder, the inhibition is the relative decrease from the control value, in per cent. Regarding `COc1cc(C(=O)Nc2ccc3c(c2)C(=O)N(CCC(=O)O)C3=O)cc(OC)c1OC`, the cell count in assay [1] was found to be 469. The inhibition in assay [1] was 2% (inactive); in assay [3] it was -37.8% (inactive); in assay [7], 12.6% (inactive); in assay [8], 18% (inactive). Besides, in assay [2], the inhibition of aggregation is 4.8% (inactive). Besides, the nuclei count in assay [2] was found to be 89.5%; in assay [3], 87.3%. The fluorescence slope in assay [4] is -0.488 (inactive); in assay [6], 0.00491 (inactive). Further, the NADPH fluorescence slope in assay [5] was -4.2e-05 (inactive).

For `CC(=O)Nc1nc(C)c(-c2csc(Nc3ccc(O)cc3)n2)s1`, the cell count in assay [1] was 547. Also, the inhibition in assay [1] is 1.5% (inactive); in assay [3], -154% (inactive); in assay [7], 20.1% (inactive); in assay [8], 9.01% (inactive). Also, the inhibition of aggregation in assay [2] was 33.1% (inactive). Besides, the results for the nuclei count in assay [2] and in assay [3] were 99.7% and 164%, respectively. The fluorescence slope in assay [4] is -0.556 (inactive); in assay [6], 0.00314 (inactive). Moreover, the NADPH fluorescence slope in assay [5] is -2.7e-05 (inactive).

Turning to `CCOc1cc(C2C(C(=O)OC(C)C)=C(C)N=C3SCCC(=O)N32)ccc1OC(C)=O` (centres undefined), the cell count in assay [1] came out at 284. The inhibition in assay [1] is 5.8% (inactive); in assay [3], 1.9% (inactive); in assay [7] it was 11.7% (inactive); in assay [8] it was 24% (inactive). For the same compound, in assay [2], the inhibition of aggregation was 8.8% (inactive). Further, the nuclei count in assay [2] and in assay [3] was 105% in each case. Besides, the fluorescence slope in assay [4] was -0.42 (inactive); in assay [6], 0.00512 (inactive). Besides, the NADPH fluorescence slope in assay [5] was -0.000412 (inactive).

Consider `O=C(CSc1nc2[nH]ncc2c(=O)n1-c1ccccc1Br)NCc1ccco1`, for which the cell count in assay [1] was 517. Moreover, the inhibition is -24% (inactive) in assay [1], -15.2% (inactive) in assay [3], 22.2% (inactive) in assay [7] and 28.1% (inactive) in assay [8]. In assay [2], the inhibition of aggregation is -8.3% (inactive). In addition, the nuclei count in assay [2] stood at 83.4%; in assay [3], 95%. Besides, the results for the fluorescence slope in assay [4] and in assay [6] were -0.549 (inactive) and 0.00777 (inactive), respectively. Further, the NADPH fluorescence slope in assay [5] was -3.1e-05 (inactive).

Regarding `COCC(=O)Nc1sc2c(c1C(=O)OC)CCC(C)C2` (centres undefined), the cell count in assay [1] was 421. Further, the inhibition is 5.5% (inactive) in assay [1], -127% (inactive) in assay [3], 16.5% (inactive) in assay [7] and -17% (inactive) in assay [8]. The inhibition of aggregation in assay [2] is -7.6% (inactive). In addition, the nuclei count in assay [2] turned out to be 94.2%; in assay [3] it was 126%. For the same compound, the fluorescence slope in assay [4] is -0.471 (inactive); in assay [6], 0.00475 (inactive). Also, in assay [5], the NADPH fluorescence slope was -3.9e-05 (inactive).

With `COC(=O)c1ccccc1NC(=O)c1noc2c1CC(C(C)(C)C)CC2` (centres undefined), the cell count in assay [1] is 216. Moreover, the inhibition in assay [1] was 4.9% (inactive); in assay [3] it was -31.4% (inactive); in assay [7], 8.65% (inactive); in assay [8] it was 4.53% (inactive). The inhibition of aggregation in assay [2] was 0.9% (inactive). For the same compound, the nuclei count was found to be 104% in assay [2] and 116% in assay [3]. In addition, the results for the fluorescence slope in assay [4] and in assay [6] were -0.559 (inactive) and 0.00974 (inactive), respectively. For the same compound, in assay [5], the NADPH fluorescence slope is -3.2e-05 (inactive).

With `O=C(Cc1ccc(Br)cc1)N1CCCCCC1`, the cell count in assay [1] turned out to be 358. Further, the inhibition in assay [1] is -0.2% (inactive); in assay [3], -68.6% (inactive); in assay [7], -33.9% (inactive); in assay [8], -69.5% (inactive). Also, in assay [2], the inhibition of aggregation was 1.7% (inactive). The nuclei count in assay [2] stood at 99.5%; in assay [3], 99.7%. In addition, the results for the fluorescence slope in assay [4] and in assay [6] were -0.657 (inactive) and 0.00369 (inactive), respectively. The NADPH fluorescence slope in assay [5] was 1.8e-05 (inactive).

In the case of `C=CCOc1nc(N2CCCC2)nc(N2CCCC2)n1`, in assay [1], the cell count is 579. Moreover, the inhibition in assay [1] is -7.6% (inactive); in assay [3], 23.8% (inactive); in assay [7] it was 10.7% (inactive); in assay [8], 14.3% (inactive). Also, the inhibition of aggregation in assay [2] was 4.8% (inactive). Also, the nuclei count in assay [2] came to 109%; in assay [3] it was 84.1%. In addition, the fluorescence slope in assay [4] is -0.551 (inactive); in assay [6] it was 0.00552 (inactive). Also, in assay [5], the NADPH fluorescence slope was -8.3e-05 (inactive).

As for `CCOC(=O)c1cc2sccc2n1CC(=O)Nc1ccc(OC)cc1OC`, the cell count in assay [1] was determined as 550. In addition, the inhibition in assay [1] is -28.2% (inactive); in assay [3] it was -22.6% (inactive); in assay [7], 19% (inactive); in assay [8], 32.5% (inactive). Also, the inhibition of aggregation in assay [2] was 2.8% (inactive). The nuclei count amounted to 96.6% in assay [2] and 107% in assay [3]. The fluorescence slope was -0.542 (inactive) in assay [4] and 0.00418 (inactive) in assay [6]. Besides, the NADPH fluorescence slope in assay [5] is 5.3e-06 (inactive).

As for `CN(Cc1nc(-c2ccncc2)no1)S(=O)(=O)c1ccc(Br)cc1`, in assay [1], the cell count was determined as 492. The inhibition in assay [1] was -9.3% (inactive); in assay [3], -56.8% (inactive); in assay [7], 4.91% (inactive); in assay [8], -6.05% (inactive). The inhibition of aggregation in assay [2] was -5.7% (inactive). Also, the nuclei count in assay [2] is 108%; in assay [3] it was 194%. The fluorescence slope in assay [4] was -0.589 (inactive); in assay [6], 0.01 (inactive). For the same compound, in assay [5], the NADPH fluorescence slope is -3.3e-05 (inactive).

Take `CCCC(C)C1C(C#N)=C(N)Oc2cc(C)oc(=O)c21` (centres undefined): in assay [1], the cell count amounted to 396. Further, the inhibition in assay [1] is -15.6% (inactive); in assay [3], -185% (inactive); in assay [7], 18.1% (inactive); in assay [8] it was 18.7% (inactive). Besides, the inhibition of aggregation in assay [2] is -2.4% (inactive). For the same compound, the nuclei count stood at 68.3% in assay [2] and 134% in assay [3]. For the same compound, the fluorescence slope in assay [4] was -0.455 (inactive); in assay [6], 0.00507 (inactive). Also, the NADPH fluorescence slope in assay [5] was -9.5e-05 (inactive).

With `Clc1cccc(-c2nn3c(Cn4cnc5ccccc54)nnc3s2)c1`, the cell count in assay [1] came to 581. The inhibition in assay [1] was 4.7% (inactive); in assay [3], -92.1% (inactive); in assay [7], 18.7% (inactive); in assay [8] it was 21.6% (inactive). Further, the inhibition of aggregation in assay [2] was -6.1% (inactive). The nuclei count came out at 113% in assay [2] and 130% in assay [3]. Also, the fluorescence slope was -0.432 (inactive) in assay [4] and 0.00396 (inactive) in assay [6]. In addition, the NADPH fluorescence slope in assay [5] was -0.000274 (inactive).

As for `COc1ccccc1-c1cn[nH]c(=S)n1`, the cell count in assay [1] stood at 428. The inhibition was 1.6% (inactive) in assay [1], -41.2% (inactive) in assay [3], -32.7% (inactive) in assay [7] and -25.8% (inactive) in assay [8]. Further, the inhibition of aggregation in assay [2] was 4.2% (inactive). The values for the nuclei count in assay [2] and in assay [3] were 93% and 101%, respectively. Besides, the fluorescence slope was -0.576 (inactive) in assay [4] and 0.00535 (inactive) in assay [6]. For the same compound, the NADPH fluorescence slope in assay [5] is 2.7e-05 (inactive).

On to `C=C(C)CSc1nnc2[nH]c(=O)cc(N)n12`, for which, in assay [1], the cell count worked out at 371. For the same compound, the inhibition was 0% (inactive) in assay [1], -70.9% (inactive) in assay [3], 15.7% (inactive) in assay [7] and 14.4% (inactive) in assay [8]. Moreover, the inhibition of aggregation in assay [2] is 31.5% (inactive). For the same compound, the nuclei count came to 54.8% in assay [2] and 116% in assay [3]. Also, the fluorescence slope is -0.458 (inactive) in assay [4] and 0.00517 (inactive) in assay [6]. The NADPH fluorescence slope in assay [5] was -6e-05 (inactive).
